From ChEMBL document CHEMBL4152256, “Structure-activity relationship of new antimalarial 1-aryl-3-susbtituted propanol derivatives: Synthesis, preliminary toxicity profiling, parasite life cycle stage studies, target exploration, and targeted delivery” (Eur J Med Chem, 2018)

Assays:
[1] = Genotoxicity in Salmonella typhimurium TA1535 harboring pSK1002 assessed as umu gene induction at 0.002 mg/ml in absence of Sprague-Dawley rat liver S9 fraction after by SOS/umu assay relative to control; type: toxicity, organism-based; settings: salmonella enterica subsp. enterica serovar typhimurium, read-out: FC
[2] = Genotoxicity in Salmonella typhimurium TA1535 harboring pSK1002 assessed as umu gene induction at 0.001 mg/ml in presence of Sprague-Dawley rat liver S9 fraction after by SOS/umu assay relative to control; type: toxicity, organism-based; settings: salmonella enterica subsp. enterica serovar typhimurium, read-out: FC
[3] = Genotoxicity in Salmonella typhimurium TA1535 harboring pSK1002 assessed as survival at 0.002 mg/ml in absence of Sprague-Dawley rat liver S9 fraction after by SOS/umu assay relative to control; type: toxicity, organism-based; settings: salmonella enterica subsp. enterica serovar typhimurium, read-out: Survival
[4] = Cytotoxicity against human HepG2A16 cells by MTT assay; type: cell-based; settings: HepG2A16 cells
Procedure, shortened: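 MTT viability assay on HepG2-A16 cells, giving CC50 values.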

[5] = Genotoxicity in Salmonella typhimurium TA1535 harboring pSK1002 assessed as umu gene induction at 0.063 mg/ml in absence of Sprague-Dawley rat liver S9 fraction after by SOS/umu assay relative to control; type: toxicity, organism-based; settings: salmonella enterica subsp. enterica serovar typhimurium, read-out: FC
[6] = Genotoxicity in Salmonella typhimurium TA1535 harboring pSK1002 assessed as umu gene induction at 0.004 mg/ml in presence of Sprague-Dawley rat liver S9 fraction after by SOS/umu assay relative to control; type: toxicity, organism-based; settings: salmonella enterica subsp. enterica serovar typhimurium, read-out: FC
[7] = Genotoxicity in Salmonella typhimurium TA1535 harboring pSK1002 assessed as survival at 0.063 mg/ml in absence of Sprague-Dawley rat liver S9 fraction after by SOS/umu assay relative to control; type: toxicity, organism-based; settings: salmonella enterica subsp. enterica serovar typhimurium, read-out: Survival
[8] = Genotoxicity in Salmonella typhimurium TA1535 harboring pSK1002 assessed as survival at 0.031 mg/ml in presence of Sprague-Dawley rat liver S9 fraction after by SOS/umu assay relative to control; type: toxicity, organism-based; settings: salmonella enterica subsp. enterica serovar typhimurium, read-out: Survival
[9] = Selectivity index, ratio of CC50 for human HepG2A16 cells by MTT assay to IC50 for multidrug-resistant Plasmodium falciparum FCR-3; type: toxicity; settings: HepG2A16 cells, read-out: Ratio CC50/IC50
Procedure, shortened: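 HepG2-A16 human hepatoma cells were tested by MTT viability assay to give CC50. Blood-stage activity was measured against the multidrug-resistant P. falciparum FCR-3 strain by [3H]-hypoxanthine incorporation to give IC50. SI = CC50 HepG2 / FCR-3 IC50.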

[10] = Genotoxicity in Salmonella typhimurium TA1535 harboring pSK1002 assessed as umu gene induction at 0.008 mg/ml in presence of Sprague-Dawley rat liver S9 fraction after by SOS/umu assay relative to control; type: toxicity, organism-based; settings: salmonella enterica subsp. enterica serovar typhimurium, read-out: FC
[11] = Genotoxicity in Salmonella typhimurium TA1535 harboring pSK1002 assessed as umu gene induction at 0.004 mg/ml in absence of Sprague-Dawley rat liver S9 fraction after by SOS/umu assay relative to control; type: toxicity, organism-based; settings: salmonella enterica subsp. enterica serovar typhimurium, read-out: FC
[12] = Genotoxicity in Salmonella typhimurium TA1535 harboring pSK1002 assessed as survival at 0.031 mg/ml in absence of Sprague-Dawley rat liver S9 fraction after by SOS/umu assay relative to control; type: toxicity, organism-based; settings: salmonella enterica subsp. enterica serovar typhimurium, read-out: Survival
[13] = Genotoxicity in Salmonella typhimurium TA1535 harboring pSK1002 assessed as survival at 0.125 mg/ml in absence of Sprague-Dawley rat liver S9 fraction after by SOS/umu assay relative to control; type: toxicity, organism-based; settings: salmonella enterica subsp. enterica serovar typhimurium, read-out: Survival
[14] = test system: Plasmodium falciparum; assay: Antiplasmodial activity against multidrug-resistant Plasmodium falciparum FCR-3 by [3H]-hypoxanthine incorporation assay; type: functional, organism-based, FCR-3/Gambia; settings: Plasmodium falciparum, FCR-3/Gambia
Procedure, shortened: (§1)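 Blood-stage P. falciparum 3D7 and FCR-3 were tested by a modified [3H]-hypoxanthine incorporation assay. Chloroquine was the reference in all runs.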

[15] = Genotoxicity in Salmonella typhimurium TA1535 harboring pSK1002 assessed as umu gene induction at 0.031 mg/ml in absence of Sprague-Dawley rat liver S9 fraction after by SOS/umu assay relative to control; type: toxicity, organism-based; settings: salmonella enterica subsp. enterica serovar typhimurium, read-out: FC
[16] = Genotoxicity in Salmonella typhimurium TA1535 harboring pSK1002 assessed as survival at 0.001 mg/ml in presence of Sprague-Dawley rat liver S9 fraction after by SOS/umu assay relative to control; type: toxicity, organism-based; settings: salmonella enterica subsp. enterica serovar typhimurium, read-out: Survival
[17] = Genotoxicity in Salmonella typhimurium TA1535 harboring pSK1002 assessed as umu gene induction at 0.008 mg/ml in absence of Sprague-Dawley rat liver S9 fraction after by SOS/umu assay relative to control; type: toxicity, organism-based; settings: salmonella enterica subsp. enterica serovar typhimurium, read-out: FC
[18] = Genotoxicity in Salmonella typhimurium TA1535 harboring pSK1002 assessed as umu gene induction at 0.031 mg/ml in presence of Sprague-Dawley rat liver S9 fraction after by SOS/umu assay relative to control; type: toxicity, organism-based; settings: salmonella enterica subsp. enterica serovar typhimurium, read-out: FC
[19] = Genotoxicity in Salmonella typhimurium TA1535 harboring pSK1002 assessed as umu gene induction at 0.125 mg/ml in absence of Sprague-Dawley rat liver S9 fraction after by SOS/umu assay relative to control; type: toxicity, organism-based; settings: salmonella enterica subsp. enterica serovar typhimurium, read-out: FC
[20] = Genotoxicity in Salmonella typhimurium TA1535 harboring pSK1002 assessed as umu gene induction at 0.016 mg/ml in absence of Sprague-Dawley rat liver S9 fraction after by SOS/umu assay relative to control; type: toxicity, organism-based; settings: salmonella enterica subsp. enterica serovar typhimurium, read-out: FC
[21] = test system: Plasmodium falciparum; assay: Antiplasmodial activity against chloroquine-sensitive Plasmodium falciparum 3D7 by [3H]-hypoxanthine incorporation assay; type: functional, organism-based; settings: Plasmodium falciparum, 3D7; procedure, shortened: as §1
[22] = Genotoxicity in Salmonella typhimurium TA1535 harboring pSK1002 assessed as survival at 0.063 mg/ml in presence of Sprague-Dawley rat liver S9 fraction after by SOS/umu assay relative to control; type: toxicity, organism-based; settings: salmonella enterica subsp. enterica serovar typhimurium, read-out: Survival
[23] = Genotoxicity in Salmonella typhimurium TA1535 harboring pSK1002 assessed as umu gene induction at 0.016 mg/ml in presence of Sprague-Dawley rat liver S9 fraction after by SOS/umu assay relative to control; type: toxicity, organism-based; settings: salmonella enterica subsp. enterica serovar typhimurium, read-out: FC
[24] = Genotoxicity in Salmonella typhimurium TA1535 harboring pSK1002 assessed as survival at 0.008 mg/ml in presence of Sprague-Dawley rat liver S9 fraction after by SOS/umu assay relative to control; type: toxicity, organism-based; settings: salmonella enterica subsp. enterica serovar typhimurium, read-out: Survival
[25] = Genotoxicity in Salmonella typhimurium TA1535 harboring pSK1002 assessed as survival at 0.008 mg/ml in absence of Sprague-Dawley rat liver S9 fraction after by SOS/umu assay relative to control; type: toxicity, organism-based; settings: salmonella enterica subsp. enterica serovar typhimurium, read-out: Survival
[26] = Genotoxicity in Salmonella typhimurium TA1535 harboring pSK1002 assessed as umu gene induction at 0.125 mg/ml in presence of Sprague-Dawley rat liver S9 fraction after by SOS/umu assay relative to control; type: toxicity, organism-based; settings: salmonella enterica subsp. enterica serovar typhimurium, read-out: FC
[27] = Genotoxicity in Salmonella typhimurium TA1535 harboring pSK1002 assessed as survival at 0.001 mg/ml in absence of Sprague-Dawley rat liver S9 fraction after by SOS/umu assay relative to control; type: toxicity, organism-based; settings: salmonella enterica subsp. enterica serovar typhimurium, read-out: Survival
[28] = Genotoxicity in Salmonella typhimurium TA1535 harboring pSK1002 assessed as survival at 0.016 mg/ml in presence of Sprague-Dawley rat liver S9 fraction after by SOS/umu assay relative to control; type: toxicity, organism-based; settings: salmonella enterica subsp. enterica serovar typhimurium, read-out: Survival
[29] = Genotoxicity in Salmonella typhimurium TA1535 harboring pSK1002 assessed as survival at 0.004 mg/ml in presence of Sprague-Dawley rat liver S9 fraction after by SOS/umu assay relative to control; type: toxicity, organism-based; settings: salmonella enterica subsp. enterica serovar typhimurium, read-out: Survival

Row | Compound | fold induction at 0.002 mg/ml [1] | fold induction at 0.001 mg/ml [2] | viability at 0.002 mg/ml [3] [%] | CC50 [4] [µM] | fold induction at 0.063 mg/ml [5] | fold induction at 0.004 mg/ml [6] | viability at 0.063 mg/ml [7] [%] | viability at 0.031 mg/ml [8] [%] | selectivity ratio [9] | fold induction at 0.008 mg/ml [10] | fold induction at 0.004 mg/ml [11] | viability at 0.031 mg/ml [12] [%] | viability at 0.125 mg/ml [13] [%] | IC50 [14] [µM] | fold induction at 0.031 mg/ml [15] | viability at 0.001 mg/ml [16] [%] | fold induction at 0.008 mg/ml [17] | fold induction at 0.031 mg/ml [18] | fold induction at 0.125 mg/ml [19] | fold induction at 0.016 mg/ml [20] | further results
1 | OC(CCN1CC=C(c2ccc(F)cc2)CC1)c1ccc2c(c1)OCO2 (stereo unspecified) | 0.8 | 0.7 | 122 | 165 | 0.9 | 0.9 | 96.6 | 137 | 97 | 1 | 0.8 | 113 | 116 | 1.7 | 0.8 | 111 | 0.7 | 0.7 | 0.8 | 0.9 | IC50 [21]: 17.4 µM; viability at 0.063 mg/ml [22]: 105%; fold induction at 0.016 mg/ml [23]: 1; viability at 0.008 mg/ml [24]: 96%; viability at 0.008 mg/ml [25]: 128%; fold induction at 0.125 mg/ml [26]: 1; viability at 0.001 mg/ml [27]: 131%; viability at 0.016 mg/ml [28]: 92%; viability at 0.004 mg/ml [29]: 105%
2 | OC(CCN1CCN(C(c2ccccc2)c2ccccc2)CC1)c1ccc(F)c(F)c1 (stereo unspecified) | 0.9 | 0.6 | 104 | 54.3 | 4 | 0.9 | 28 | 103 | 147 | 0.8 | 1 | 20.7 | 24.1 | 0.37 | 1.9 | 98.5 | 1.2 | 0.8 | 1.4 | 2 | IC50 [21]: 0.38 µM; viability at 0.063 mg/ml [22]: 112%; fold induction at 0.016 mg/ml [23]: 0.8; viability at 0.008 mg/ml [24]: 101%; viability at 0.008 mg/ml [25]: 105%; fold induction at 0.125 mg/ml [26]: 0.7; viability at 0.001 mg/ml [27]: 110%; viability at 0.016 mg/ml [28]: 94.9%; viability at 0.004 mg/ml [29]: 87.6%
3 | N#Cc1ccc(C(O)CCN2CC=C(c3ccc(F)cc3)CC2)cc1 (stereo unspecified) | 0.9 | 1.1 | 103 | 82.4 | 1.2 | 0.8 | 82.3 | 130 | 62 | 1 | 0.9 | 77.3 | 87.9 | 1.33 | 1.2 | 104 | 1.1 | 0.8 | 1.1 | 1.1 | IC50 [21]: 8.48 µM; viability at 0.063 mg/ml [22]: 101%; fold induction at 0.016 mg/ml [23]: 0.9; viability at 0.008 mg/ml [24]: 108%; viability at 0.008 mg/ml [25]: 89.4%; fold induction at 0.125 mg/ml [26]: 1; viability at 0.001 mg/ml [27]: 109%; viability at 0.016 mg/ml [28]: 126%; viability at 0.004 mg/ml [29]: 122%
4 | COc1ccccc1C1=CCN(CCC(O)c2ccc(F)c3ccccc23)CC1 (stereo unspecified) | 0.9 | 0.8 | 86.6 | 17.7 | 0.5 | 0.8 | 90.7 | 124 | 14 | 0.7 | 0.9 | 47.2 | 114 | 1.3 | 1.3 | 106 | 0.8 | 0.5 | 0.4 | 1.2 | IC50 [21]: 0.1 µM; viability at 0.063 mg/ml [22]: 76%; fold induction at 0.016 mg/ml [23]: 0.8; viability at 0.008 mg/ml [24]: 96.9%; viability at 0.008 mg/ml [25]: 76.4%; fold induction at 0.125 mg/ml [26]: 0.7; viability at 0.001 mg/ml [27]: 81.7%; viability at 0.016 mg/ml [28]: 84%; viability at 0.004 mg/ml [29]: 91.1%
